High-throughput results from PubChem.
RGS4 block = human RGS4 inhibition; P49798; B-score at 10 µM; AID 463165; HEK293 M3R/RGS4 inducible, Fluo-4 calcium flux; stronger effect = higher value; triggered by carbachol at its EC20; hit rate 0.45% among 310,000;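 active = B-score, a plate-corrected calcium signal, over three deviations above library mean, with baseline fluorescence within five deviations of library mean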;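 also: RGS4 expression induced by doxycycline in cells with stable M3 receptor; B-score is computed from the integrated fluorescence ratio over baseline after carbachol; higher B-score means a larger calcium signal and so more RGS4 inhibition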
Target sequence (P49798 whole entry, looked up): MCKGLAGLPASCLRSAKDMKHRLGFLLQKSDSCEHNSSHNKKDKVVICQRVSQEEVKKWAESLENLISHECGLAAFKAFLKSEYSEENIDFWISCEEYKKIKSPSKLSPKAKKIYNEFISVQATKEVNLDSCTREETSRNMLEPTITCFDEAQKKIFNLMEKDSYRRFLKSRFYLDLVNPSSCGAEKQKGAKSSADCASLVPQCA
MrgX1 ag = agonists of human MrgX1 receptor; Q96LB2; B-score at 10 µM; hit rate 0.44% among 310,000; MrgX1-HEK293 cells, Fluo-4 calcium fluorescence, agonist mode; stronger effect = higher value;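 active = calcium response B-score plate-corrected fluorescence ratio at least 3 library SD, with starting fluorescence B-score inside 5 SD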
Target sequence (Q96LB2 whole entry, looked up): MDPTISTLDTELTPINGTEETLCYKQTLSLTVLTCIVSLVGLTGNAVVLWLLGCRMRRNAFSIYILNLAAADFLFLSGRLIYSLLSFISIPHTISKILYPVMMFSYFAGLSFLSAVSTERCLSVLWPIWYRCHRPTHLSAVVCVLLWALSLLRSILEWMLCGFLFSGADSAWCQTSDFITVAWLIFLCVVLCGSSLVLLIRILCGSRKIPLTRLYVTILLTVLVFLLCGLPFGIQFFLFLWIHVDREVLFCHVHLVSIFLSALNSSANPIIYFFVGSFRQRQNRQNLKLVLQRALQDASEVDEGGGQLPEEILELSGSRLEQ
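Material: HEK293 cells stably expressing human MrgX1 receptor | Quantity: 15,000 cells per well | Times: Cells plated overnight, dye loaded 0.5 h 37 °C, 0.5 h room temperature | Measured by: Kinetic Fluo-4 NW fluorescence of intracellular calcium | Control set: Positive and negative controls per plate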
RGS4 act = potentiators or activators of RGS4; B-score at 10 µM; HEK293 M3R/inducible RGS4, carbachol calcium flux Fluo4; stronger effect = lower value; hit rate 0.92% among 310,000;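 active = B-score of the integrated calcium signal more than 4 SD below the library mean, with starting fluorescence not abnormally high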;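 also: negative B-score means reduced calcium response which marks RGS4 activation or potentiation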
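Reagent: ECmax carbachol challenge; Test system: M3R-expressing HEK293 line, RGS4 induced by doxycycline; Schedule: overnight RGS4 induction, 30 min dye load 37 °C, 20 min compound RT; Detection: calcium dye Fluo4 fluorescence; Read-out: Agonist-evoked peak-minus-minimum fluorescence over baseline, integrated ratio, B score.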
MrgX1 antag = human MrgX1 receptor antagonism, primary screen | hit rate 1.3% among 310,000 | MRGX1-HEK293 calcium flux, Fluo-4, BAM8-22 antagonism; stronger effect = lower value | Q96LB2 | B-score at 10 µM;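 active = calcium-response B-score plate-corrected more than 3 library SD below zero, starting fluorescence within 5 deviations, no agonist response on first addition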;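 also: peak minus trough fluorescence over baseline after final BAM8-22 challenge near maximal dose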
MrgX1 allo act = allosterically activates human MrgX1 receptor signaling; Q96LB2; MrgX1-HEK293, Fluo-4 calcium flux, FDSS; stronger effect = higher value; B-score at 10 µM; hit rate 0.63% among 310,000; AID 588675;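 active = plate-corrected calcium response at least 3 library SD above typical, normal starting fluorescence, not activating the receptor alone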;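 also: compound read alongside a low EC10 to EC30 dose of BAM8-22 agonist; peak minus trough fluorescence over baseline measured at the second addition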
MrgX1 antag conf = reconfirmed antagonist of human MrgX1 receptor signaling | shares compounds with MrgX1 antag | MrgX1-HEK293, BAM8-22 calcium flux, Fluo-4; stronger effect = lower value | remaining BAM8-22 calcium response % of control (stronger effect = lower value), % at 10 µM | hit rate 19% among 2,300 | AID 602420;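 active = remaining agonist calcium response no higher than 100% minus 3 SD of agonist-only control wells, with starting fluorescence near control levels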;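 also: agonist BAM8-22 given at a near maximal EC90 to ECmax level; peak minus minimum fluorescence divided by baseline after agonist addition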
HEK293 Ca flux = counter-screen for MrgX1 antagonists: effect in parental HEK293 cells | hit rate 2% among 4,000 | Fluo-4 calcium fluorescence, FDSS | shares compounds with MrgX1 antag | fluorescence ratio F(max-min)/F0 at 10 µM | AID 624111;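 active = duplicate-averaged calcium fluorescence ratio at least three times the standard deviation of buffer wells, a nonspecific response in parental cells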
HEK293 Ca counter = activity in parental HEK293 cells without MrgX1. hit rate 0.4% among 4,000. parental HEK293 calcium flux, Fluo-4 fluorescence ratio; stronger effect = higher value. fluorescence ratio F(max-min)/F0 at 10 µM. shares compounds with MrgX1 antag;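 active = calcium fluorescence ratio, averaged over duplicates, at least 3 SD of the buffer-well ratio, meaning a nonspecific response in receptor-free cells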;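 also: untransfected parental HEK293 lacking MrgX1 used as counterscreen for MrgX1 allosteric activators; fluorescence change taken during the second addition on a kinetic imager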
HEK293 Ca cntr2 = MrgX1 activator counter-screen hit in parental HEK293 cells; shares compounds with MrgX1 antag; fluorescence ratio F(max-min)/F0 at 10 µM; Fluo-4 calcium fluorescence (FDSS); stronger effect = higher value; hit rate 8.7% among 4,000;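 active = calcium fluorescence ratio at least three times the spread of buffer wells, meaning a non-specific response in parental cells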
Hits are given with their value; – = inactive; · = no result given. Rows were chosen to be rich in hits. Some 3.5% of all compounds tested hit in one or more screens of this group.

SMILES | RGS4 block | MrgX1 ag | RGS4 act | MrgX1 antag | MrgX1 allo act | MrgX1 antag conf | HEK293 Ca flux | HEK293 Ca counter | HEK293 Ca cntr2
O=C1/C(=C/c2ccco2)Cc2ccccc21 | – | – | – | – | – | · | · | · | ·
CCC1CCCCN1C(=O)N[C@@H](Cc1ccccc1)C(=O)O (stereo not given in full) | – | – | – | -5 | – | – | – | – | –
Cn1c(SCC(=O)Nc2ccc3[nH]c(=O)[nH]c3c2)nnc1-c1ccccc1 | – | – | – | – | – | · | · | · | ·
COC(=O)c1ccc(NC(=O)C2C3C=CC(O3)C2C(=O)O)cc1 (stereo not given) | – | – | – | -8.7 | – | – | – | – | –
COc1ccc(C2N(c3ccccc3)C(=S)N3CCCN23)cc1 (stereo not given) | – | – | – | – | – | · | · | · | ·
O=C(CCCn1c(SCc2cccc(F)c2)nc2ccccc2c1=O)NCC1CCCO1 (stereo not given) | – | – | – | -5.2 | – | – | – | – | –
CCC1(C)N=C(N)Nc2nc3cc(C)c(C)cc3n21 (stereo not given) | – | – | – | – | – | · | · | · | ·
CCC(C)c1ccc(NC(=S)N2CCN(S(C)(=O)=O)CC2)cc1 (stereo not given) | – | – | – | – | – | · | · | · | ·
COC(=O)c1ccc(C2C(C(=O)c3cc4ccccc4o3)=C(O)C(=O)N2c2cc(C)on2)cc1 (stereo not given) | – | – | – | -5.2 | – | 82.1% | – | – | –
Cc1ccc(/C=C2\SC(=O)N(CCNC(=O)C3CSC4(C)CCC(=O)N34)C2=O)cc1 (stereo not given) | – | – | – | – | – | · | · | · | ·
O=C(c1ccc2nc(-c3ccco3)c(-c3ccco3)nc2c1)N1CCN(c2ncccn2)CC1 | – | – | – | -6 | – | 83% | – | – | –
CN(C(=O)c1cccs1)c1ccccc1C(=O)O | – | – | – | -5.7 | – | – | – | – | –
CC1CCc2sc(C(=O)OCC(=O)NCc3ccc(F)cc3)cc2C1 (stereo not given) | – | – | – | -21.2 | – | – | – | – | –
COc1ccc(C)cc1NC(=O)CCN1CC(C)OC(C)C1 (stereo not given) | – | – | – | -5.1 | – | – | – | – | –
Cc1cccc(NC(=O)c2oc3ccc(S(=O)(=O)N4CCOCC4)cc3c2C)c1C | – | – | – | -4.76 | – | – | – | – | –
CCOC(=O)N1CCN(S(=O)(=O)N2CCCC(C(=O)NCc3cccc(OC)c3)C2)CC1 (stereo not given) | – | – | – | – | – | · | · | · | ·
CCOC(=O)N1CCN(C(=O)COC(=O)c2oc3ccc(OC)cc3c2C)CC1 | – | – | – | – | – | · | · | · | ·
COc1ccc(-n2nnnc2S(=O)(=O)CC(=O)N2CCCCC2)cc1 | · | – | · | – | – | · | · | · | ·
Cc1nc(-c2ccc(S(=O)(=O)N3CCN(C4c5ccccc5-c5ccccc54)CC3)s2)cs1 | – | – | – | -5.3 | – | – | – | – | –
CCC(C)C(=O)Nc1nc(C)c(-c2csc(Nc3cc(OC)ccc3OC)n2)s1 (stereo not given) | – | – | – | -5.95 | – | – | – | – | –
Cc1cc(NCCCN2CCOCC2)n2c(nc3ccccc32)c1C#N | – | – | – | -6 | – | 78% | – | – | –
CCOC(=O)c1cc2occc2n1CC(=O)N1CCOCC1 | – | – | – | – | – | · | · | · | ·
COc1ccc(C(c2c(O)nc(SC)n(C)c2=O)c2c(O)nc(SC)n(C)c2=O)cc1O | – | – | – | -7.3 | – | – | – | – | –
O=C(NNC(=S)NC(=O)c1ccccc1[N+](=O)[O-])c1ccccc1O | – | – | – | – | – | · | · | · | ·
CCCSc1ccc(C(=O)Nc2ccc(F)cc2F)cn1 | – | – | – | – | – | · | · | · | ·
SMILES | RGS4 block | MrgX1 ag | RGS4 act | MrgX1 antag | MrgX1 allo act | MrgX1 antag conf | HEK293 Ca flux | HEK293 Ca counter | HEK293 Ca cntr2
Cc1onc(-c2c(Cl)cccc2Cl)c1C(=O)N1C=CC(C(F)(F)F)=NCC1 | – | – | – | -9.2 | – | – | – | – | –
CC1CCCCN1C(=O)CSc1nnc(-c2ccco2)n1CC1CCCO1 (stereo not given) | – | – | – | -7 | – | – | – | – | –
COC1=NS(=O)(=O)c2ccccc21 | – | – | – | – | – | · | · | · | ·
c1ccc(CNc2ncnc3c2cnn3-c2ccccc2)cc1 | – | – | – | – | – | · | · | · | ·
CC(C)c1ccccc1NC(=O)C1CC(=O)N(C2CCCC2)C1 (stereo not given) | – | – | – | -5.12 | – | – | – | – | –
OC(c1cc(-c2ccc(Cl)cc2)nc2ccccc12)C1CCCCN1 (stereo not given) | – | – | – | – | – | · | · | · | ·
COCCCNC(=O)c1cccc(NC(=O)c2ccccc2)c1 | – | – | – | -5.6 | – | 83% | – | – | –
CCN(CC(=O)Nc1ccccc1OC)C(=O)c1cc(S(=O)(=O)N2CCCCCC2)ccc1OC | – | – | – | – | – | · | · | · | ·
Cc1nnnn1-c1ccc(CC(=O)O)cc1 | – | – | – | -7.1 | – | – | – | – | –
Cc1c(C(=O)c2cccc(F)c2)c2ccccn2c1CCC#N | – | – | – | -10 | – | 84% | – | – | –
CCN1CCCC1CNC1=NCCCCC1 (stereo not given) | – | – | – | -5.2 | – | 83% | – | – | –
CC(C)Cc1cc(C(=O)N2N=C(C(F)F)CC2(O)C(F)F)c2ccccc2n1 (stereo not given) | – | – | – | – | – | · | · | · | ·
COc1ccc(OC)c(NC(=O)CSc2ccc3nnc(-c4ccccn4)n3n2)c1 | – | – | – | – | – | · | · | · | ·
COC(=O)c1[nH]c2ccccc2c1NC(=O)CN1CCCCCC1 | – | – | – | – | – | · | · | · | ·
CCOc1ccc(NC(=O)C2CCCN2S(=O)(=O)c2ccc(OCC)cc2)cc1 (stereo not given) | – | – | – | – | – | · | · | · | ·
COc1cccc(C(=O)Nc2cccc(C(C)=O)c2)c1 | – | – | – | -8.04 | – | – | – | – | –
NS(=O)(=O)c1ccc(NC(=O)c2cc(-c3cc(Cl)ccc3O)n[nH]2)cc1 | – | – | – | – | – | · | · | · | ·
CCOCCOc1cccc(C(=O)NC(c2ccccc2)c2ccccc2)c1 | – | – | – | – | – | · | · | · | ·
CCn1ccnc1CN1CCN(CC(C)C)C(CCO)C1 (stereo not given) | – | – | – | – | – | · | · | · | ·
O=C(COc1ccc(Cl)cc1Cl)NCCCCc1ccccc1 | – | – | – | – | – | · | · | · | ·
O=C(O)c1ccc(Br)c(S(=O)(=O)N2CCCC2)c1 | – | – | – | -5.6 | – | – | – | – | –
